The inhibition is the share of the control response that was lost under treatment.

The test system of series [1] is ASPC1. Put plainly: Increase in CYP3A4 expression in CRISPR/Cas9-mediated CYP3A5 knock-out and doxycycline-induced CYP3A4 overexpressing human AsPC1 cells at 1 uM after 24 hrs by Western blot analysis. In kind it is ADME, cell-based. The following applies: aspc1, 24 h. The gist of the method:
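Overexpression was induced with 100 ng/mL doxycycline. […] Blots were probed with anti-CYP3A4 K03 (also detects CYP3A5) and β-actin, with infrared dye secondaries. Bands were normalized to actin across triplicate gels, with DMSO set as 1.0.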
In general terms: In western blotting, separated proteins are transferred to a membrane and probed.

Series [2] relates to ASPC1. Put plainly: Cytotoxicity against wild type human AsPC1 cells assessed as cell growth. Type of series: cell-based. The gist of the method:
(§1)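 Cells seeded at 10,000/well. Dox-inducible lines were induced with 100 ng/mL doxycycline, then treated 24 h later with compound at 16 two-fold dilutions (0.0003–10 μM) plus 5 μM midazolam, in 0.66% DMSO final, for 24 h. Phase-contrast confluence imaging followed. Values were normalized to six 0.66% DMSO replicates and fitted with a three-parameter log(inhibitor) vs response curve.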

In series [3] the test system is ASPC1. The series can be described thus: Cytotoxicity against CRISPR/Cas9-mediated CYP3A5 knock-out and doxycycline-induced CYP3A4 overexpressing human AsPC1 cells assessed as cell growth. Type of series: ADME, cell-based. The gist of the method: as §1
Series [4] deals with ASPC1. Put plainly: Cytotoxicity against CRISPR/Cas9-mediated CYP3A5 knock-out human AsPC1 cells assessed as cell growth. Type of series: ADME, cell-based. The gist of the method:
as §1

Series [5] deals with ASPC1. Put plainly: Cytotoxicity against lentiviral pLVX-TRE3G-ZsGreen1-CYP3A5 transduced wild type human AsPC1 cells overexpressing CYP3A5 assessed as cell growth. In kind it is ADME, cell-based. The essentials: as §1
For series [6], the system named is ASPC1. Put plainly: Cytotoxicity against CRISPR/Cas9-mediated CYP3A5 knock-out and lentiviral pLVX-TRE3G-ZsGreen1-CYP3A4 transduced human AsPC1 cells overexpressing CYP3A4 assessed as cell growth. In kind it is ADME, cell-based. The gist of the method: as §1
For series [7], the system named is ASPC1. Put plainly: Cytotoxicity against CRISPR/Cas9-mediated CYP3A5 knock-out and doxycycline-induced CYP3A5 overexpressing human AsPC1 cells assessed as cell growth. Type of series: ADME, cell-based. The gist of the method: as §1
Another series addresses CYP3A5 (Homo sapiens, UniProt P20815). The series can be described thus: Inhibition of human recombinant CYP3A5 expressed in supersomes assessed as decrease in formation of D-luciferin at 1.89 uM using luciferin-IPA as substrate incubated for 10 mins in presence of NADPH by P450-Glo luminescence assay relative to control. Particulars: probe luciferin-IPA; call rule not given here.
Series [8] deals with ASPC1. The series can be described thus: Cytotoxicity against CRISPR/Cas9-mediated CYP3A5 knock-out and lentiviral pLVX-TRE3G-ZsGreen1-CYP3A5 transduced human AsPC1 cells overexpressing CYP3A5 assessed as cell growth. In kind it is ADME, cell-based. The gist of the method:
as §1

The subject of series [9] is ASPC1. Put plainly: Cytotoxicity against doxycycline-induced CYP3A5 overexpressing wild type human AsPC1 cells assessed as cell growth. In kind it is ADME, cell-based. The essentials: as §1
The target in series [10] is T1, Cytochrome P450 3A5 (Homo sapiens, UniProt P20815). The series can be described thus: Binding affinity to His-tagged CYP3A5 (unknown origin) expressed in Escherichia coli DH5alpha assessed as five-coordinate HS ferric heme iron state formation with displacement of distal water ligand by EPR spectroscopy. The essentials:
(§2)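 Continuous-wave X-band EPR of purified recombinant enzyme, alone and in complex with ligand. Spectra were compared against the ligand-free form.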

Series [11] concerns the target T1, Cytochrome P450 3A5. Put plainly: Binding affinity to heme in His-tagged CYP3A5 (unknown origin) expressed in Escherichia coli DH5alpha assessed as formation of five-coordinate ferric heme iron by measuring type 1 Soret shift from 417 nm (low spin) to 395 nm (high spin) by UV-vis spectrophotometric titration analysis. The gist of the method:
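Purified recombinant His-tagged CYP3A5 titrated with successive ligand additions until heme absorbance stopped changing. The ligand-free spectrum was subtracted to give difference spectra. Peak-minus-trough values were plotted against ligand concentration and fitted to a binding equation for Kd. Wavelength pairs: ΔA 386–418 nm for the type I shift; ΔA 432–410 nm for the type II shift.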

The target in another series is Cytochrome P450 3A4 (Homo sapiens, UniProt P08684). Put plainly: Binding affinity to His-tagged CYP3A4 (unknown origin) expressed in Escherichia coli DH5alpha assessed as induction of HS formation by EPR spectroscopy. Type of series: ADME. The essentials: as §2
Chain of Cytochrome P450 3A4 (P08684 whole entry): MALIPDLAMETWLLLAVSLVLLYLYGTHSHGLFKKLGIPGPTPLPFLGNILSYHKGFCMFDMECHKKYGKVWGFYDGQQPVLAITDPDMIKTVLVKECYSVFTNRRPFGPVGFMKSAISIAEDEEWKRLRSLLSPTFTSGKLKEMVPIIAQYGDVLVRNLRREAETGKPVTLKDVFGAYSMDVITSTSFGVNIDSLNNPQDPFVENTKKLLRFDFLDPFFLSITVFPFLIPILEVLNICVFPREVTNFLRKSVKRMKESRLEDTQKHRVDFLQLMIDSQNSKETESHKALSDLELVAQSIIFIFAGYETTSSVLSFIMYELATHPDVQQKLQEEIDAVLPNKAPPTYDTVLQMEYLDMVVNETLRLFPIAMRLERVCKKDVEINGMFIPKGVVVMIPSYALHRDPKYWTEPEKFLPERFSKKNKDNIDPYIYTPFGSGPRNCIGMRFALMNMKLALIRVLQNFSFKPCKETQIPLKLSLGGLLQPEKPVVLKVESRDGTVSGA

T1 sequence (P20815 whole entry): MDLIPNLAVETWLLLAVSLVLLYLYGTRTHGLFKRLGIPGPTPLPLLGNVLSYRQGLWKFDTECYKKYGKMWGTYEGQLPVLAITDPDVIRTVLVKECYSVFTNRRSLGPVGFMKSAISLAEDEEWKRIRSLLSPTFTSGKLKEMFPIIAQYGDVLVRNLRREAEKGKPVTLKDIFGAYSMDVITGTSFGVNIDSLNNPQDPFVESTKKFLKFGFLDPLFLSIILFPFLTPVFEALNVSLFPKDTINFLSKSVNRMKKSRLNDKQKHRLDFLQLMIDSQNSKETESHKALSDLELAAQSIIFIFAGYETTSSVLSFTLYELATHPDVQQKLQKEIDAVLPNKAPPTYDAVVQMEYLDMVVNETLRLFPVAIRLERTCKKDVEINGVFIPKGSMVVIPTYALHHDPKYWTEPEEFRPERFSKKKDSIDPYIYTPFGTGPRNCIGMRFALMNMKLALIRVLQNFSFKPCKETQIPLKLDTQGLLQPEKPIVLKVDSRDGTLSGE
Chain of CYP3A5 (P20815 whole entry): as above

Consider `CC(=O)N1CCN(c2ccc(OCC3COC(Cn4ccnc4)(c4ccc(Cl)cc4Cl)O3)cc2)CC1` (stereo not drawn) [KETOCONAZOLE], for which the Activity entry with ASPC1 [1] is “Active”; with ASPC1 [2], “Non-Toxic”; in the series with ASPC1 [3], “Non-Toxic”; in the series on ASPC1 [4], “Non-Toxic”; in the series with ASPC1 [5] it was “Non-Toxic”; in the series with ASPC1 [6] it was “Non-Toxic”. In addition, the Activity entry in the series with ASPC1 [7], in the series on ASPC1 [8] and in the series with ASPC1 [9] was “Non-Toxic” throughout. In addition, on CYP3A5, the inhibition at 10 min, 1.89 µM is 100%.
Take `Cc1ncc2n1-c1ccc(Cl)cc1C(c1ccccc1F)=NC2` [MIDAZOLAM]: the result at Cytochrome P450 3A5 [10], at Cytochrome P450 3A5 [11] and at Cytochrome P450 3A4 was Active.

The record behind these values is ChEMBL document CHEMBL4321880 (J Med Chem, 2020).
